Data: ChEMBL document CHEMBL4368906 (J Med Chem, 2019)
Bridge positions count the residues as written; N and C are the ends. Square brackets hold non-standard residues; d marks the D form. Peptide text beside a SMILES is read from it. NMeW = CN[C@@H](Cc1c[nH]c2ccccc12)C(=O)O; NMeY = CN[C@@H](Cc1ccc(O)cc1)C(=O)O; NMeF = CN[C@@H](Cc1ccccc1)C(=O)O; NMeK = CN[C@@H](CCCCN)C(=O)O; NMeC = CN[C@@H](CS)C(=O)O

How the values were obtained:
Urotensin-2 receptor [1] = molecular target: T1, Urotensin-2 receptor (Homo sapiens, UniProt Q9UKP6); test: Displacement of [125I]-URP or human [125I[-urotensin-2 from human urotensin 2 receptor expressed in HEK293 or CHOK1 cells after 2 hrs by gamma-counting assay; assay type: cell-based
T1 sequence (Q9UKP6 whole entry): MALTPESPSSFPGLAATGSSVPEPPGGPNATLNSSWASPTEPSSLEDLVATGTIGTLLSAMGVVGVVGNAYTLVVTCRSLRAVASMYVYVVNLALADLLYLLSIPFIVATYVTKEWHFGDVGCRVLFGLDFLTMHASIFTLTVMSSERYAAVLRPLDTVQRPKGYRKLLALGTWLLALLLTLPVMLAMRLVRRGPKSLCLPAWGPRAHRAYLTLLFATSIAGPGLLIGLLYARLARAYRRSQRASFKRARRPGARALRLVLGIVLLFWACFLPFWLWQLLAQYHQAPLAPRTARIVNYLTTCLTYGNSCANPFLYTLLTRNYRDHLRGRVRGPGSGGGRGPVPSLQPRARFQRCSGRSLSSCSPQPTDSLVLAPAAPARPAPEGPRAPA

[2] = molecular target: T2, Urotensin-2 receptor (Rattus norvegicus) (UniProt P49684); test: Agonist activity at urotensin 2 receptor in Sprague-Dawley rat thoracic aortic ring assessed as induction of contraction at 10 uM relative to KCl-induced contraction
T2 sequence (whole entry): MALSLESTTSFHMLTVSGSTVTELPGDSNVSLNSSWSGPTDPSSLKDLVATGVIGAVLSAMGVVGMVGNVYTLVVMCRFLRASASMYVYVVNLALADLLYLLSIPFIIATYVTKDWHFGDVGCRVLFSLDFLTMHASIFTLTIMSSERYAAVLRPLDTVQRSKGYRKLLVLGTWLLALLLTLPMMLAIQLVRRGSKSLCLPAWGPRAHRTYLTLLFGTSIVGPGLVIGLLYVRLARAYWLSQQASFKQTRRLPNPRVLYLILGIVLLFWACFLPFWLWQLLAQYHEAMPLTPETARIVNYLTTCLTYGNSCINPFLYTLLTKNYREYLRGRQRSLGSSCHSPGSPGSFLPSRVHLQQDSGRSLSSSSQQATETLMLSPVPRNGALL
In short: (§1)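 Male Sprague-Dawley rats, 250-300 g. Aortic rings were held in a 5-mL organ bath of oxygenated Krebs-Henseleit buffer. Each vessel was first challenged with KCl, 40 mM final in the bath. Peptides were added cumulatively from 10−11 to 10−5 M. Each contraction was taken as a percentage of the KCl response, divided by the response to hU-II (10−7 M).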

Urotensin-2 receptor [3] = molecular target: T1, Urotensin-2 receptor; test: Agonist activity at urotensin 2 receptor (unknown origin) expressed in HEK293 cells co-expressing Gq-polycistronic BRET biosensor assessed as induction of Gq activation measured for 5 mins by luminescence detection based BRET assay; assay type: cell-based
[4] = molecular target: T2, Urotensin-2 receptor (Rattus norvegicus); test: Agonist activity at urotensin 2 receptor in Sprague-Dawley rat thoracic aortic ring assessed as induction of contraction relative to urotensin-2; in short: as §1
Urotensin-2 receptor [5] = molecular target: T3, Urotensin-2 receptor (Rattus norvegicus, UniProt P49684); test: Agonist activity at urotensin 2 receptor in Sprague-Dawley rat thoracic aortic ring assessed as induction of contraction relative to KCl-induced contraction; in short: as §1
T3 sequence (P49684 whole entry): T2 sequence (whole entry)

SMILES	Ki (Urotensin-2 receptor [1]) [nM]	Activity [2] [%]	EC50 (Urotensin-2 receptor [3]) [nM]	Emax [4] [%]	EC50 (Urotensin-2 receptor [5]) [nM]
CC(C)[C@H](NC(=O)[C@@H]1CSSC[C@H](NC(=O)[C@H](C)N)C(=O)N(C)[C@@H](Cc2ccccc2)C(=O)N[C@@H](Cc2c[nH]c3ccccc23)C(=O)N[C@@H](CCCCN)C(=O)N[C@@H](Cc2ccc(O)cc2)C(=O)N1)C(=O)O	245	51	105		
CC(C)[C@H](NC(=O)[C@@H]1CSSC[C@H](NC(=O)[C@@H](N)CC(=O)O)C(=O)N(C)[C@@H](Cc2ccccc2)C(=O)N[C@@H](Cc2c[nH]c3ccccc23)C(=O)N[C@@H](CCCCN)C(=O)N[C@@H](Cc2ccc(O)cc2)C(=O)N1)C(=O)O (H-DC[NMeF]WKYCV-OH; disulfide 2-7)	229		18.6	98	537
CC(C)[C@H](NC(=O)[C@@H]1CSSC[C@H](N(C)C(=O)[C@H](C)N)C(=O)N[C@@H](Cc2ccccc2)C(=O)N[C@@H](Cc2c[nH]c3ccccc23)C(=O)N[C@@H](CCCCN)C(=O)N[C@@H](Cc2ccc(O)cc2)C(=O)N1)C(=O)O	1.74			110	4.9
CC(C)[C@H](NC(=O)[C@@H]1CSSC[C@H](NC(=O)[C@H](C)N)C(=O)N[C@@H](Cc2ccccc2)C(=O)N[C@@H](Cc2c[nH]c3ccccc23)C(=O)N[C@@H](CCCCN)C(=O)N[C@@H](Cc2ccc(O)cc2)C(=O)N1C)C(=O)O	3.55		5.25	44	9.55
CC(C)[C@H](NC(=O)[C@@H]1CSSC[C@H](NC(=O)[C@H](CC(=O)O)NC(=O)[C@@H]2CCCN2C(=O)[C@@H](NC(=O)[C@@H](N)CCC(=O)O)[C@@H](C)O)C(=O)N[C@@H](Cc2ccccc2)C(=O)N[C@@H](Cc2c[nH]c3ccccc23)C(=O)N[C@@H](CCCCN)C(=O)N[C@@H](Cc2ccc(O)cc2)C(=O)N1)C(=O)O [UROTENSIN-II]					3.02
CC(C)[C@H](NC(=O)[C@@H]1CSSC[C@H](NC(=O)[C@H](C)N)C(=O)N[C@@H](Cc2ccccc2)C(=O)N[C@@H](Cc2c[nH]c3ccccc23)C(=O)N[C@@H](CCCCN)C(=O)N(C)[C@@H](Cc2ccc(O)cc2)C(=O)N1)C(=O)O	5370	16			
CC(C)[C@H](NC(=O)[C@@H]1CSSC[C@H](NC(=O)[C@H](C)N)C(=O)N[C@@H](Cc2ccccc2)C(=O)N[C@@H](Cc2c[nH]c3ccccc23)C(=O)N[C@@H](CCCCN)C(=O)N[C@@H](Cc2ccc(O)cc2)C(=O)N1)C(=O)O	6.31		2.69	116	7.76
CC(C)[C@H](NC(=O)[C@@H]1CSSC[C@H](N(C)C(=O)[C@@H](N)CC(=O)O)C(=O)N[C@@H](Cc2ccccc2)C(=O)N[C@@H](Cc2c[nH]c3ccccc23)C(=O)N[C@@H](CCCCN)C(=O)N[C@@H](Cc2ccc(O)cc2)C(=O)N1)C(=O)O (H-D[NMeC]FWKYCV-OH; disulfide 2-7)	2.95			101	4.47
CC(C)[C@H](NC(=O)[C@@H]1CSSC[C@H](NC(=O)[C@@H](N)CC(=O)O)C(=O)N[C@@H](Cc2ccccc2)C(=O)N[C@@H](Cc2c[nH]c3ccccc23)C(=O)N[C@@H](CCCCN)C(=O)N[C@@H](Cc2ccc(O)cc2)C(=O)N1C)C(=O)O (H-DCFWKY[NMeC]V-OH; disulfide 2-7)	3.55		4.68	95	5.25
CC(C)[C@H](NC(=O)[C@@H]1CSSC[C@H](NC(=O)[C@H](C)N)C(=O)N[C@@H](Cc2ccccc2)C(=O)N(C)[C@@H](Cc2c[nH]c3ccccc23)C(=O)N[C@@H](CCCCN)C(=O)N[C@@H](Cc2ccc(O)cc2)C(=O)N1)C(=O)O	2.19		13.8	35	83.2
CC(C)[C@H](NC(=O)[C@@H]1CSSC[C@H](NC(=O)[C@@H](N)CC(=O)O)C(=O)N[C@@H](Cc2ccccc2)C(=O)N[C@@H](Cc2c[nH]c3ccccc23)C(=O)N[C@@H](CCCCN)C(=O)N[C@@H](Cc2ccc(O)cc2)C(=O)N1)C(=O)O (H-DCFWKYCV-OH; disulfide 2-7)	4.57		1.86		5.25

Continued, values first:

Ki (Urotensin-2 receptor [1]) [nM]	Activity [2] [%]	EC50 (Urotensin-2 receptor [3]) [nM]	Emax [4] [%]	EC50 (Urotensin-2 receptor [5]) [nM]	SMILES
1510	22				CC(C)[C@H](NC(=O)[C@@H]1CSSC[C@H](NC(=O)[C@H](C)N)C(=O)N[C@@H](Cc2ccccc2)C(=O)N[C@@H](Cc2c[nH]c3ccccc23)C(=O)N(C)[C@@H](CCCCN)C(=O)N[C@@H](Cc2ccc(O)cc2)C(=O)N1)C(=O)O
22.9		2.69	105	24.5	CC(C)[C@H](NC(=O)[C@@H]1CSSC[C@H](NC(=O)[C@H](CC(=O)O)NC(=O)[C@@H]2CCCN2C(=O)[C@@H](NC(=O)[C@@H](N)CCC(=O)O)[C@@H](C)O)C(=O)N[C@@H](Cc2ccccc2)C(=O)N[C@@H](Cc2c[nH]c3ccccc23)C(=O)N[C@@H](CCCCN)C(=O)N[C@@H](Cc2ccc(O)cc2)C(=O)N1C)C(=O)O
> 10000	44				CC(C)[C@H](NC(=O)[C@@H]1CSSC[C@H](NC(=O)[C@@H](N)CC(=O)O)C(=O)N[C@@H](Cc2ccccc2)C(=O)N[C@@H](Cc2c[nH]c3ccccc23)C(=O)N[C@@H](CCCCN)C(=O)N(C)[C@@H](Cc2ccc(O)cc2)C(=O)N1)C(=O)O (H-DCFWK[NMeY]CV-OH; disulfide 2-7)
20.4		5.62	97	5.75	CC(C)[C@H](NC(=O)[C@@H]1CSSC[C@H](NC(=O)[C@H](CC(=O)O)NC(=O)[C@@H]2CCCN2C(=O)[C@@H](NC(=O)[C@@H](N)CCC(=O)O)[C@@H](C)O)C(=O)N[C@@H](Cc2ccccc2)C(=O)N(C)[C@@H](Cc2c[nH]c3ccccc23)C(=O)N[C@@H](CCCCN)C(=O)N[C@@H](Cc2ccc(O)cc2)C(=O)N1)C(=O)O
> 10000	42				CC(C)[C@H](NC(=O)[C@@H]1CSSC[C@H](NC(=O)[C@@H](N)CC(=O)O)C(=O)N[C@@H](Cc2ccccc2)C(=O)N[C@@H](Cc2c[nH]c3ccccc23)C(=O)N(C)[C@@H](CCCCN)C(=O)N[C@@H](Cc2ccc(O)cc2)C(=O)N1)C(=O)O (H-DCFW[NMeK]YCV-OH; disulfide 2-7)
813		22.4	96	200	CC(C)[C@H](NC(=O)[C@@H]1CSSC[C@H](NC(=O)[C@H](CC(=O)O)NC(=O)[C@@H]2CCCN2C(=O)[C@@H](NC(=O)[C@@H](N)CCC(=O)O)[C@@H](C)O)C(=O)N(C)[C@@H](Cc2ccccc2)C(=O)N[C@@H](Cc2c[nH]c3ccccc23)C(=O)N[C@@H](CCCCN)C(=O)N[C@@H](Cc2ccc(O)cc2)C(=O)N1)C(=O)O
2140	71				CC(C)[C@H](NC(=O)[C@@H]1CSSC[C@H](NC(=O)[C@H](CC(=O)O)NC(=O)[C@@H]2CCCN2C(=O)[C@@H](NC(=O)[C@@H](N)CCC(=O)O)[C@@H](C)O)C(=O)N[C@@H](Cc2ccccc2)C(=O)N[C@@H](Cc2c[nH]c3ccccc23)C(=O)N[C@@H](CCCCN)C(=O)N(C)[C@@H](Cc2ccc(O)cc2)C(=O)N1)C(=O)O
49			112	9.77	CC(C)[C@H](NC(=O)[C@@H]1CSSC[C@H](N(C)C(=O)[C@H](CC(=O)O)NC(=O)[C@@H]2CCCN2C(=O)[C@@H](NC(=O)[C@@H](N)CCC(=O)O)[C@@H](C)O)C(=O)N[C@@H](Cc2ccccc2)C(=O)N[C@@H](Cc2c[nH]c3ccccc23)C(=O)N[C@@H](CCCCN)C(=O)N[C@@H](Cc2ccc(O)cc2)C(=O)N1)C(=O)O
2090	72				CC(C)[C@H](NC(=O)[C@@H]1CSSC[C@H](NC(=O)[C@H](CC(=O)O)NC(=O)[C@@H]2CCCN2C(=O)[C@@H](NC(=O)[C@@H](N)CCC(=O)O)[C@@H](C)O)C(=O)N[C@@H](Cc2ccccc2)C(=O)N[C@@H](Cc2c[nH]c3ccccc23)C(=O)N(C)[C@@H](CCCCN)C(=O)N[C@@H](Cc2ccc(O)cc2)C(=O)N1)C(=O)O
1.74		3.63	105	3.39	CC(C)[C@H](NC(=O)[C@@H]1CSSC[C@H](NC(=O)[C@@H](N)CC(=O)O)C(=O)N[C@@H](Cc2ccccc2)C(=O)N(C)[C@@H](Cc2c[nH]c3ccccc23)C(=O)N[C@@H](CCCCN)C(=O)N[C@@H](Cc2ccc(O)cc2)C(=O)N1)C(=O)O (H-DCF[NMeW]KYCV-OH; disulfide 2-7)
